# A selection: hits, their analogues and other compounds. The true share with any hit is near 2.5%.
# MEKK3 PB1 HTS: modulators (inhibitors or enhancers) of MEK5 binding to human MEKK3 PB1 domain; binding response (% of control), % at 10 µM; Q99759; 1.4% of 290,000 active; bead-based flow cytometry, Alexa488-MEK5 binding to MEKK3; actives lie on both sides; 0 = blocked by unlabeled MEK5, 100 = vehicle;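 active = binding response more than 3 SD above or below the average of its plate-row segment, actives on both sides; inconclusive = wells at one plate position flagged as instrument error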;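 also: Alexa488 bead fluorescence after subtracting the streptavidin-only scavenger bead signal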
# Target sequence (Q99759 whole entry, looked up, the tested form may be a part): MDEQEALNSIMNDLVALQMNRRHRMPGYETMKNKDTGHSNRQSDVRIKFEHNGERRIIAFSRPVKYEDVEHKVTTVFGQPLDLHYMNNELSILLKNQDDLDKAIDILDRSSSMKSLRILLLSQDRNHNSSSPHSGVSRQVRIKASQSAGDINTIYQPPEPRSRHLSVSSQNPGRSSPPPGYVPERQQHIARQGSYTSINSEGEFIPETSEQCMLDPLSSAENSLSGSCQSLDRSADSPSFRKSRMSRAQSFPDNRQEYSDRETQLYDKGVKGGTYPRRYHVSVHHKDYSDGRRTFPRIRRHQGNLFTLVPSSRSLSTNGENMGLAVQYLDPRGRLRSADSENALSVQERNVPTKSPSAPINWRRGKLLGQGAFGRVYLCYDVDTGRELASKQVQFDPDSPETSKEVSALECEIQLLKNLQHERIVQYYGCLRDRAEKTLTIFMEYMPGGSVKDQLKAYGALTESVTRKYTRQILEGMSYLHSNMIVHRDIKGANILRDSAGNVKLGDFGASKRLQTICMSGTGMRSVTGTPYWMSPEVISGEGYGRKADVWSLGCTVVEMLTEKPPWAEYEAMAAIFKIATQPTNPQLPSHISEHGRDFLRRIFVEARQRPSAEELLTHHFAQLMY
# T cell modulator: T cell immune modulation candidate; 2C CD8+ T cell-vesicle binding, flow cytometry; hits give low values; response (vesicle binding), % at 7 µM; 0.068% of 330,000 active; AID 2052;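 active = response, share of CD8 T cells binding vesicles, and their 90th percentile fluorescence all below set limits, cut at about 80% in these data, passing the limit was not always enough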;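 also: values below 100% mean blocked vesicle binding to the CD8+ T cells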
#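 Assay system: 2C TCR transgenic mouse naive CD8+ T cells, MACS-purified | Read-out: CD8+ gate FL2 mean fluorescence as % of same-row positive control | Signal: High-throughput flow cytometry with anti-B7-1 and anti-CD8 staining | Timing: Binding step 1.5 h, 37 °C, antibody labelling 20 min, ice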
# Rce1 inh: inhibitors of yeast Ras-converting enzyme; 0.27% of 290,000 active; calls only; yeast membranes, quenched prenylated peptide cleavage fluorescence;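 active = fall in fluorescence gain of 50% or more versus controls, with final raw signal at or below 3038400; inconclusive = same 50% fall but final raw signal above 3038400; inactive = fall in fluorescence gain under 50%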;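 also: plate controls were neutral control wells for no effect and wells lacking membranes for full effect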
# UCH37 DUB inh: inhibitors of human deubiquitinating enzyme UCH37; Q9Y5K5; 0.33% of 330,000 active; AID 588478; inhibition, % (concentration not given with the values); purified proteasome/UCH37, Ub-AMC cleavage fluorescence;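 active = mean inhibition over replicate wells above about 20%, limit read from the data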;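 also: 0% = compound-free wells with enzyme and 100% = wells lacking proteasome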
#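 Material: human UCH37 enzyme supplied as purified proteasome complex / Amount: 0.15 nM proteasome as dispensed / Buffer or medium: pH 7.4 Tris-HCl (50 mM) with ovalbumin, ATP-MgCl2, DTT / Times: preincubation 30 min, reaction 25 min, room temperature / Technique: AMC fluorescence from Ub-AMC cleavage, excitation 355 nm, emission 460 nm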
# MEKK2wt PB1 HTS: raises or lowers MEK5 binding to wildtype human MEKK2 PB1 domain | Q9Y2U5 | AID 1531 | bead flow cytometry, Alexa488-MEK5 binding to MEKK2 WT; actives lie on both sides | 1.1% of 290,000 active | binding response (% of control), % at 10 µM; in the data active = binding response below about 67% or above about 130%; inconclusive = no clear call, values can overlap the other calls; inactive = in between
# MEKK2mut PB1 HTS: signal of MEK5 binding to mutant human MEKK2 PB1 domain. bead flow cytometry, Alexa488-MEK5 binding to MEKK2 mutant. percent response, % at 10 µM. 0.35% of 290,000 active. AID 1530; in the data active = percent response above about 24%, passing the limit was not always enough
# The depositor's hits bear a star; i = inactive; ? = inconclusive; nt = no result shown; + = active, no number; ! = not confirmed by another sample; [ ] = another dose, or the depositor's remark.
SMILES,MEKK3 PB1 HTS,T cell modulator,Rce1 inh,UCH37 DUB inh,MEKK2wt PB1 HTS,MEKK2mut PB1 HTS
COC(=O)c1cccc(NC(=O)COc2cccc([N+](=O)[O-])c2)c1,96,203,i,33*,94,-5
COc1ccc(C2Nc3ccccc3C(=O)N2Cc2ccccc2)cc1COc1ccccn1 (stereo not drawn),96,527,+,-225,99,-1
CN1CCN(c2ccc(NC(=S)NC(=O)c3cccc4c(Cl)cccc34)cc2)CC1,101,392,i,3,170*,28*
COc1ccccc1N1CCN(CCCNC(=O)C2CCCN(c3ncnc4c3nc3n4CCCCC3)C2)CC1 (stereo not drawn),103,273,i,6,136*,21
Cc1c(Cl)cnc(NC(=O)COC(=O)CCS(=O)(=O)c2ccccc2)c1Cl,104,321,i,-25,102,2
C=CCn1cc(/C=N/Nc2nc3ccccc3[nH]2)c2ccccc21,114,360,i,nt,232*,43
Cc1c(CCC(=O)O)c(=O)oc2cc(OCc3cccc(F)c3)ccc12,96,353,+,-363,94,0
O=C(CCC(=O)NN=Cc1c[nH]c2ccccc12)NCc1ccccc1,nt,nt,nt,6,nt,nt
CC(C)(C)[C@@H]1CCC(=O)N(CC[C@H](N=[N+]=[N-])c2ccccc2)CC1,100,391,i,28*,95,-3
C#CCOCCOCCOCCNc1nc(N2CCN(C(=O)[C@H](CCC(=O)O)n3cc(C(N)CC(C)C)nn3)CC2)nc(N2CCN(C(=O)[C@H](Cc3cc4ccccc4[nH]3)n3cc(C(N)CC(C)C)nn3)CC2)n1 (stereo partly drawn),98,648,i,1,107,8
Brc1ccccc1-n1nnc(-c2nccs2)n1,102,nt,i,25*,102,2
COC(=O)c1ccc(OCCN2CCCCCC2)cc1,99,156,i,1,110,2
Cc1ccc(C=NNC(=O)c2nnn(-c3nonc3N)c2-c2ccc3c(c2)OCO3)s1,nt,nt,nt,-2,nt,nt
O=C1CCN(CCCc2ccccc2)CCN1[C@H](CO)c1ccccc1,102,354,i,28*,113,3
COc1cc(/C=C(\C#N)c2nc(-c3cc4ccccc4oc3=O)cs2)ccc1O,102,398,i,1,82,5
COc1ccc(NC(=O)N2c3ccccc3CC2C)cc1OC (stereo not drawn),102,552,i,5,100,-1
Clc1ccc2c(N/N=C/c3ccccc3Br)ccnc2c1,70*[inhibitor],0,i,nt,85,-2
COc1ccc(C(c2nnnn2C(C)C)N2CCN(C(=O)c3ccco3)CC2)cc1 (stereo not drawn),53*[inhibitor],255,i,0,46*[inhibitor],-20
COc1ccc(C=NNC(=O)CSc2nnc(C)n2-c2ccccc2)c(OC)c1OC,nt,nt,nt,6,nt,nt
CCOc1cc(C2C3=C(CCCC3=O)N(CCC(=O)O)C3=C2C(=O)CCC3)ccc1OS(=O)(=O)c1ccc(C)cc1,78,164,i,i,100,0
O=C(CC1SC(=Nc2ccccc2)N(CCCCO)C1=O)NCc1ccccc1 (stereo not drawn),100,798,i,26*,102,-1
O=S(=O)(/C=C/c1ccccc1)N1CCN(c2ccccc2)CC1,105,174,i,4,105,6
Cc1cc(C)c(NN=c2c(=O)c3ccccc3c2=O)c(C)c1,nt,387,i,3,nt,nt
O=C(CNC(=O)c1ccccc1)NN=Cc1ccccc1Cl,nt,nt,nt,1,nt,nt
N#CC1=C(N)OC2=C(CCc3ccccc32)C1c1ccccc1Cl (stereo not drawn),144*,85,i,-3,105,1
SMILES,MEKK3 PB1 HTS,T cell modulator,Rce1 inh,UCH37 DUB inh,MEKK2wt PB1 HTS,MEKK2mut PB1 HTS
CCOc1ccc(-c2cc(CCCC(=O)NCCc3ccccc3)no2)cc1,98,159,i,6,99,0
Cc1ccc(S(=O)(=O)c2nnn3c2nc(NC2CCN(Cc4ccccc4)CC2)c2ccccc23)cc1C,111,311,i,-146,176*,30*
CCOC(=O)Cn1cnc2c(cnn2-c2ccc(Cl)cc2)c1=O,104,173,i,0,100,7
CC(=NNC(=O)CSc1nnc(C)s1)c1ccc(O)cc1,nt,nt,nt,0,nt,nt
COc1cc(OC)cc(C(=O)Nc2nc(-c3ccccc3)c(-c3ccccc3)o2)c1,154*,569,i,-3,108,2
COc1ccc(C2COC(=O)C2=N)c(NC(=O)c2ccc(Cl)cc2)c1 (stereo not drawn),94,0.0*,i,5,84,-4
CCc1cc(=O)oc2c3c(cc(OCC(=O)NCCCC(=O)O)c12)OC(C)(C)CC3,105,197,+,i,102,11
CC(=O)/C(N)=N/Nc1cccc(Cl)c1,96,194,i,3,16*,9
Cc1cccc2sc(N(CCCN(C)C)C(=O)c3ccc(S(=O)(=O)N4CCc5ccccc5C4)cc3)nc12,108,359,i,2,216*,51*
CCN(C(=O)COC(=O)c1cc(-c2ccc3cc(OC)ccc3c2)nc2ccccc12)C1CCS(=O)(=O)C1 (stereo not drawn),98,273,i,-336,95,-2
CC(C)N=C1SCC(C)(C=NO)S1 (stereo not drawn),nt,nt,nt,3,nt,nt
COc1cccc(C(=O)N2CCN(C(=O)c3ccc(-c4ccccc4)cc3)CC2)c1OC,94,191,i,5,93,-2
C=CCSc1nc(-c2ccccc2)c(C#N)c(=O)[nH]1,103,303,i,4,105,5
COc1cc(CNCCc2ccc(S(N)(=O)=O)cc2)ccc1OCC(=O)N1CCCCC1,98,79*,i,1,97,2
CCOC(=O)C1(CCOC)CCN(C(=O)c2sccc2C)CC1,85,548,+,nt,77,-14
CC1CCCCC1=NNC(=S)NCCc1ccccc1 (stereo not drawn),nt,nt,nt,2,nt,nt
CC(CCN1CCc2nc(-c3ccccc3)c(-c3ccccc3)cc2C1)=NO[C@H](C)c1cn([C@H](CO)Cc2ccccc2)nn1,nt,nt,nt,0,nt,nt
CC(Cn1cnc([N+](=O)[O-])n1)=NNC(=O)c1ccc(F)cc1,nt,nt,nt,1,nt,nt
COc1cccc(C(=O)NC(=S)Nc2ccc3c4c(cccc24)CC3)c1,107,255,i,4,108,11
COc1ccc(S(=O)(=O)NCC2CCCO2)cc1NC(=O)c1ccccc1F (stereo not drawn),102,228,+,-29,94,-6
O=C(NN=Cc1ccncc1)c1ccccn1,nt,nt,nt,7,nt,nt
O=C(N/C=C/c1ccco1)Nc1cccc(Cl)c1,127,301,i,-3,22*,45
O=C(NN=Cc1ccc(-n2ccnc2)cc1)c1cccs1,nt,nt,nt,5,nt,nt
COc1cccc(/C(O)=C2/C(=O)C(=O)N(CCCN3CCOCC3)C2c2ccncc2)c1 (stereo not drawn),105,254,i,20*,104,5
CCOc1ccc2nc(N3CCCC(C(=O)NCCCN4CC(C)CC(C)C4)C3)sc2c1 (stereo not drawn),107,428,i,2,142*,16
O=C(Cc1cccc([N+](=O)[O-])c1)Nc1ccc(C(=O)N2CCOCC2)cc1,nt,238,nt,29*,nt,nt
